High-throughput results from PubChem.
MT stabilize HCS – microtubule stabilization, imaging screen. HeLa tubulin immunostaining HCS, 24 h; share of cells brighter than vehicle mean+2SD. % tubulin-high responders, % at 10 µM. 200,000 tested, 0.83% active;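 active = plate Z-score above 3 for both tubulin-high and condensed-nucleus cell shares, with cell loss under 80%, at 10 µM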;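 note: anti alpha tubulin signal scored within the nucleus-defined area of each cell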
Ba/F3 V617F tox – loss of viability in JAK2V617F-driven Ba/F3 cells. Ba/F3 EpoR-JAK2V617F viability, ATP luminescence. inhibition, % at 5.6 µM. 220,000 tested, 1.1% active;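 active = inhibition above the campaign mean plus 3 SD over all tested compounds, cut at about 24% in these data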;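 note: cytokine-independent growth of Ba/F3 cells driven by EpoR plus mutant JAK2; 0% = DMSO-treated cells and 100% = JAK inhibitor I control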
bCat nuc transl – modulators of beta-catenin nuclear translocation; AID 1665; nuclear translocation activity, % at 5 µM; HeLa beta-catenin nuclear translocation, immunofluorescence imaging; 190,000 tested, 0.3% active;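 active = nuclear translocation activity above 50% at 5 µM, with a well cell count of 50 or more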;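 note: per-cell ratio of nuclear to cytoplasmic median beta-catenin stain intensity; plate controls were DMSO negative control for no effect and GSK-3 inhibitor IX positive control for full effect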
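Technique: fluorescence imaging of beta-catenin antibody stain plus DAPI / Material: human HeLa cell line / Incubation: compound treatment 24 h, 37°C, 5% CO2 / Read-out basis: % activation of per-cell nuclear versus cytoplasmic median beta-catenin signal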
IEC-6 tox – kills IEC-6 intestinal cells in KLF5 counter-screen; IEC-6 cytotoxicity, luminescence viability; inhibition, % at 5 µM; 290,000 tested, 0.78% active; in the data active = inhibition above about 22%;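 note: 0% = plate median of test compound wells and 100% = cytotoxic reference compound wells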
APP transl inh – APP translation inhibition | SH-SY5Y APP 5'UTR-luciferase reporter, luminescence | inhibition, % at 2 µM | 190,000 tested, 0.82% active | AID 1285;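 active = inhibition above a set limit, derived from the sample mean plus 3 SD, cut at about 45% in these data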
BaF3 tox – parental Ba/F3 viability inhibition as JAK2V617F counter-screen; 220,000 tested, 1.1% active; CellTiter-Glo ATP luminescence; inhibition, % at 5.6 µM;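 active = inhibition above a per-campaign cutoff, the mean inhibition of all tested compounds plus 3 SD, cut at about 27% in these data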;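 note: 0% = DMSO wells and 100% = JAK Inhibitor I control wells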
* hit, by the source's call. In the library only some 2.2% were active in any assay of this set; here they are far more common.

Results for COC(=O)c1cc(-c2ccc(OC)c(OC)c2)c2c(=O)[nH]c(=O)n(C)c2n1 ?
IEC-6 tox: -2

What do the screens show for `N#Cc1c(SCC(=O)Nc2nncs2)sc2c(O)cc(=O)[nH]c12`?
IEC-6 tox: -15

What do the screens show for `CC(C)c1ccc(/C=N/NC(=O)c2cccc(Cl)c2)cc1`?
MT stabilize HCS: 23*; Ba/F3 V617F tox: 0; IEC-6 tox: -3; APP transl inh: -70; BaF3 tox: 1

Results for CC(C)(C)C#CC(CCc1ccccc1)OS(N)(=O)=O (centres undefined) ?
IEC-6 tox: 0

Results for CCCC/C(C)=N/NC(=O)CN(c1ccc(Br)cc1)S(=O)(=O)c1ccccc1 ?
MT stabilize HCS: 2; Ba/F3 V617F tox: -2; bCat nuc transl: 2; IEC-6 tox: 3; APP transl inh: 4; BaF3 tox: 8

What do the screens show for `Cc1cc(C)nc(SSc2nc(C)cc(C)n2)n1`?
IEC-6 tox: -1

What do the screens show for `O=C1NC(c2ccccc2Cl)Nc2ccccc21` (centres undefined)?
MT stabilize HCS: 27*; Ba/F3 V617F tox: 0; bCat nuc transl: -1; IEC-6 tox: 0; APP transl inh: 5; BaF3 tox: 5

What do the screens show for `NC1=NC(c2ccccc2)N=C(Nc2ccccc2)N1` (centres undefined)?
Ba/F3 V617F tox: 20; bCat nuc transl: 4; IEC-6 tox: 6; BaF3 tox: 68*

Results for COC(=O)c1cccc(Cn2c(Cl)c(/C=N/Nc3ccccc3C)sc2=O)c1 ?
MT stabilize HCS: 2; Ba/F3 V617F tox: -3; IEC-6 tox: -6; APP transl inh: 46*; BaF3 tox: 0

What do the screens show for `COC(=O)C1=C(C)N(Cc2ccc(C)cc2)C(=O)/C1=C\c1ccc(O)c(OC)c1`?
MT stabilize HCS: 2; Ba/F3 V617F tox: 0; bCat nuc transl: 2; IEC-6 tox: 2; APP transl inh: 5; BaF3 tox: 3

Results for Cc1cccc2cc3c(N)c(C(=O)N4CCc5ccccc54)sc3nc12 ?
MT stabilize HCS: 12*; Ba/F3 V617F tox: -2; bCat nuc transl: 12; IEC-6 tox: 4; APP transl inh: -9; BaF3 tox: 5

Results for CCc1cc(=O)oc2cc(C)cc(OCC(=O)N3CCC(C(=O)NC(C)C)(c4ccccc4)CC3)c12 ?
IEC-6 tox: 3

Results for Cc1ccc(-c2nn(-c3ccccc3)cc2CO)cc1 ?
IEC-6 tox: 3

What do the screens show for `N/C(=N/O)c1ccccc1N1CCC(Cc2ccccc2)CC1`?
MT stabilize HCS: 5; Ba/F3 V617F tox: 72*; bCat nuc transl: 2; IEC-6 tox: -8; APP transl inh: -45; BaF3 tox: 69*

How did O=C(OCCN1C(=O)c2cccc3c(N4CCOCC4)ccc(c23)C1=O)c1cc(Cl)cc(Cl)c1 do in these assays?
MT stabilize HCS: 30*; Ba/F3 V617F tox: 2; IEC-6 tox: -9; APP transl inh: 88*; BaF3 tox: 6

Results for COC(=O)c1ccccc1NC(=O)C1CC(=O)N(c2ccc(C)cc2)C1 (centres undefined) ?
MT stabilize HCS: 7; Ba/F3 V617F tox: -1; bCat nuc transl: 2; IEC-6 tox: -5; APP transl inh: 1; BaF3 tox: 54*

What do the screens show for `CCn1cc(Cl)c(C(=O)NNC(=O)CCn2ccc([N+](=O)[O-])n2)n1`?
IEC-6 tox: -4

How did CC(C)Cc1ccc(C(C)C(=O)Nc2ccccc2O)cc1 (centres undefined) do in these assays?
Ba/F3 V617F tox: 11; bCat nuc transl: 0; IEC-6 tox: -2; BaF3 tox: 38*

Results for CC1CN(C(=O)CCC(=O)NCCCN2CCN(Cc3ccccc3)CC2)c2cc(Cl)ccc2O1 (centres undefined) ?
IEC-6 tox: 5

How did C=CCn1c(O)c(N=NC(=O)c2ccc3c(c2)OCO3)c2ccccc21 do in these assays?
MT stabilize HCS: 1; Ba/F3 V617F tox: -3; bCat nuc transl: 0; IEC-6 tox: -2; APP transl inh: 50*; BaF3 tox: -1

How did COc1ccc(NS(=O)(=O)c2cc(NC(=O)CC3CCCC3)ccc2N2CCOCC2)cc1 do in these assays?
MT stabilize HCS: 4; Ba/F3 V617F tox: 7; bCat nuc transl: 2; IEC-6 tox: -4; APP transl inh: 14; BaF3 tox: 32*

Results for COc1ccc(NC(=O)[C@H](C)NC(=O)C2CCN(S(=O)(=O)c3ccc(C)cc3)CC2)cc1 ?
IEC-6 tox: 1

How did CCOC(=O)C1=C(c2ccccc2)N=C2SCC(=O)N2C1c1cccc(OC)c1 (centres undefined) do in these assays?
MT stabilize HCS: 4; Ba/F3 V617F tox: 1; bCat nuc transl: -8; IEC-6 tox: -1; APP transl inh: 61*; BaF3 tox: 3

Results for OC(COc1ccc(CNCCc2ccc(C(F)(F)F)cc2)cc1)CN1CCCCC1 (centres undefined) ?
MT stabilize HCS: 4; Ba/F3 V617F tox: 102*; bCat nuc transl: 13; IEC-6 tox: 99*; APP transl inh: 14; BaF3 tox: 103*

What do the screens show for `CC(=O)c1c(C)[nH]c(C(=O)Nc2ccc(F)cc2F)c1C`?
IEC-6 tox: 1

Results for S=C(Nc1ccc(Cl)cc1)N(CCCN1CCOCC1)Cc1ccco1 ?
MT stabilize HCS: 4; Ba/F3 V617F tox: 37*; bCat nuc transl: 1; IEC-6 tox: -5; APP transl inh: 14; BaF3 tox: 32*

Results for Cc1oc2ccc(OS(C)(=O)=O)cc2c1C(=O)OC(C)C ?
MT stabilize HCS: 5; Ba/F3 V617F tox: 42*; IEC-6 tox: -12; APP transl inh: -25; BaF3 tox: 85*

How did CCN(CC1COc2ccccc2O1)C(=S)Nc1ccc(F)cc1 (centres undefined) do in these assays?
MT stabilize HCS: 1; Ba/F3 V617F tox: 34*; bCat nuc transl: 3; IEC-6 tox: -8; APP transl inh: -9; BaF3 tox: 31*

How did CC1=NN(C(N)=S)C(=O)C1N=Nc1ccc(O)cc1 (centres undefined) do in these assays?
MT stabilize HCS: 1; Ba/F3 V617F tox: 37*; bCat nuc transl: -1; IEC-6 tox: 7; APP transl inh: 9; BaF3 tox: 58*

How did S=C(NCc1ccco1)N1CCC(c2nc3ccccc3o2)CC1 do in these assays?
MT stabilize HCS: 2; Ba/F3 V617F tox: -2; bCat nuc transl: 2; IEC-6 tox: 2; APP transl inh: 21; BaF3 tox: 1

What do the screens show for `C=C1C(=O)[C@@]23[C@H](O)C[C@@H]4C(C)(C)CC[C@H](O)[C@]4(C)[C@@H]2C[C@H](O)[C@@H]1[C@H]3O`?
MT stabilize HCS: 5; Ba/F3 V617F tox: 62*; IEC-6 tox: -4; APP transl inh: 33; BaF3 tox: 73*
